Data on one compound can be found in article PMC12257511 (Journal of the American Chemical Society, 2025).

Where a SMILES comes first, the peptide text is derived from it. Bridges are numbered along the chain shown (N, C = ends).

Data set [1] in a line: Self-assembly and solubility of the peptide itself. The conditions noted are these: microscopy and turbidity measurements, absence of αSyn. The class given is physicochemical. A digest of the protocol:
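Test compound alone, without αSyn, added from DMSO stock to 10% PEG buffer at 1% DMSO final, over a range of concentrations. Incubated 30 min at 4 °C. Turbidity read at 600 nm in a 1 mm cell; supernatant fluorescence also measured.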

Data set [2] concerns the target T1, αSyn (Homo sapiens, UniProt P37840). Briefly: Phase separation assay of αSyn with peptides. The class given is biochemical. A digest of the protocol: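 αSyn monomer dissolved in 10 mM NaOH to neutral pH, filtered, stored at −80 °C as a 400 μM stock. Mixed with 10% PEG in buffer pH 7.5 (DIC series: 20 mM sodium phosphate) and test compound from DMSO stock, 1% DMSO final. αSyn 100 μM unless stated (20–200 μM range); peptide 10–1,000 μM. Incubated 30 min at 4 °C. DIC at room temperature; turbidity at 600 nm, 1 mm cell, Peltier-controlled.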

The target in data set [3] is T1, αSyn. Briefly: ThT/ANS fluorescence assay of spontaneous αSyn aggregation. The class given is biochemical. A digest of the protocol:
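αSyn monomer diluted in 10× PBS with 20 μM ThT and 50 μM ANS (from 1 mM stock) and test compound at 0.1–10 mol equiv, prepared on ice. Plate held at 37 °C, cycling 3 min shaking/27 min quiescence. Bottom read: ThT ex 440 nm, ANS ex 380 nm, em 480 nm; three repeats per sample. […].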

Another data set has as its system αSyn1–103. The experiment in a line: Phase separation assay with C-terminally truncated αSyn. The data set is classed as biochemical, human. Conditions: 400 μM peptide, DIC images.

Consider `C[C@@H](O)[C@H](NC(=O)[C@H](CCCNC(=N)N)NC(=O)[C@H](Cc1c[nH]c2ccccc12)NC(=O)[C@H](Cc1c[nH]c2ccccc12)NC(=O)[C@H](CCCNC(=N)N)NC(=O)[C@@H]1CCCN1C(=O)[C@H](CCCCN)NC(=O)[C@@H]1CSCC(=O)N[C@@H](Cc2ccc(O)cc2)C(=O)N[C@@H](CCC(N)=O)C(=O)N[C@@H](CCCNC(=N)N)C(=O)N[C@@H](Cc2c[nH]c3ccccc23)C(=O)N1)C(=O)N[C@@H](CS)C(=O)N[C@@H](Cc1ccc(O)cc1)C(=O)N[C@@H](Cc1c[nH]c2ccccc12)C(=O)N[C@@H](CS)C(=O)NCC(=O)N[C@@H](CCCCN)C(=O)N[C@@H](CCCCN)C(=O)N[C@@H](CCCCN)C(N)=O` [FL2] ({CH2CO}-YQRWCKPRWWRTCYWCGKKK-NH2; thioether N-5), for which the “Self-assembly of the peptide itself” value in data set [1] was “tends to undergo self-assembly and/or LLPS at high concentrations”. In addition, the “Temperature-dependent turbidity of the condensates” value at αSyn [2] (PBS buffer, 400 μM FL2 or 1 mM FD1) is “dissociated to a dispersed monomeric state as the temperature increased”. For the same compound, the “Concentration dependence of droplet formation” value at αSyn [2] (peptide 10–1,000 μM, 100 μM αSyn, 30 min at 4 °C, turbidity at 600 nm and fluorescence of the dilute phase) is reported as “concentration-dependent increase in droplet formation”. For the same compound, the “ANS fluorescence in the droplets” value at αSyn [3] (400 μM FL2, 3 h incubation at 37 °C, fluorescence images) is “increase in ANS fluorescence intensity in the droplets”. The “Effect on spontaneous αSyn fibril formation, condition ii” value on αSyn [3] (10% PEG in PBS, 0.1 to 10 mol equiv peptide, ThT, 37 °C, three repeats) is “a reduction in both ThT fluorescence intensity and lag time”. Further, the “Maximum ThT and ANS intensity at high peptide concentrations” value at αSyn [3] (conditions ii and iii) was “decrease of magnitude of ThT signal and increase of ANS intensity”. In addition, the “Effect on spontaneous αSyn fibril formation, condition i” value at αSyn [3] (no PEG, PBS buffer, 0.1 to 10 mol equiv peptide, ThT, 37 °C, three repeats) was “no acceleration of the fibril formation of αSyn but rather expanded the lag time”. In the data set with αSyn1–103, the “LLPS efficiency with αSyn1–103 (class label in DIC image)” value is reported as “formed aggregates rather than liquid droplets”.
